Experimental data reported in PMC6146380 (Acta Pharmaceutica Sinica. B, 2018).
Structures can show the parent of a compound that is named as a salt. Where two headings read alike, the source gives them in different places.

How the values were obtained:
[1] = system: A549 cells; test: MTT cytotoxicity assay; type: cell-based, human; conditions: read-out: IC50 (in vitro cytotoxicity)
Procedure, shortened: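 A549 cells seeded at 5 × 10³/well in DMEM with 10% FBS and antibiotics, preincubated 24 h at 37 °C, 5% CO₂. Test drug in PBS added at various concentrations for 48 h; untreated controls received fresh medium. MTT (5 mg/mL stock) added for 4 h, formazan dissolved in DMSO, absorbance read at 490 nm. Triplicate measurements.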

[2] = system: C6 cells; test: Cellular uptake of FITC-labeled peptides by flow cytometry, C6; type: cell-based, rat; conditions: 5 × 10^−6 mol/L, 4 h
Procedure, shortened: (§1)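 Cells grown in DMEM with 10% FBS at 37 °C, 5% CO₂. Seeded at 8 × 10⁴ cells/well and incubated overnight. FITC-labeled peptides (N-terminal Cys–maleimide-FITC) added at a final 5 × 10⁻⁶ mol/L for 4 h. Cells then trypsinized, centrifuged, resuspended in PBS and analysed by flow cytometry. Fluorescence signal compared between labeled peptides.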

[3] = system: HUVEC; test: Cellular uptake of FITC-labeled peptides by flow cytometry, HUVEC; type: cell-based, human; conditions: 5 × 10^−6 mol/L, 4 h
Procedure, shortened: as §1

[4] = system: A549 cells; test: Cellular uptake of FITC-labeled peptides by flow cytometry, A549; type: cell-based, human; conditions: 5 × 10^−6 mol/L, 4 h
Procedure, shortened: as §1

[5] = system: U87 cells; test: Cellular uptake of FITC-labeled peptides by flow cytometry, U87; type: cell-based, human; conditions: 5 × 10^−6 mol/L, 4 h
Procedure, shortened: as §1

In the case of N.N.O=C([O-])C1(C(=O)[O-])CCC1.[Pt+2] [carboplatin], the IC50 ([1]; A549 cells, MTT assay, 48 h treatment, triplicate) is reported as 138 µM.

Nc1ccn([C@@H]2O[C@H](CO)[C@@H](O)C2(F)F)c(=O)n1 [gemcitabine, Gemcitabine hydrochloride] showed an IC50 ([1]; Homo sapiens, A549, 48 h) of 4.83 µM.

For FITC-D(CRGERPPR), the “mean fluorescent intensity, times higher than FITC-D(CRPPREGR)” value [2] was 2.9 times, the “mean fluorescent intensity, times higher than that of FITC-CRGERPPR” value (“mean fluorescent intensity … of FITC-CRGERPPR” for short) [2] was 5.4 times and the “mean fluorescent intensity … of FITC-CRGERPPR” value [3] was ~13.1 times. The “mean fluorescent intensity, times higher than that of FITC-D(CRPPREGR)” value [3] was 5.7 times, the “FITC-positive ratio, times higher than that of FITC-CRGERPPR” value [4] was 1.6 times and the “FITC-positive ratio, times higher than that of FITC-D(CRPPREGR)” value [4] was 1.3 times. The “mean fluorescent intensity, times higher than FITC-D(CRPPREGR)” value [5] was 3.5 times and the “mean fluorescent intensity … of FITC-CRGERPPR” value [5] was 3.3 times.
